Data on one compound can be found in ChEMBL document CHEMBL5107962, “Covalent sortase A inhibitor ML346 prevents Staphylococcus aureus infection of Galleria mellonella” (RSC Med Chem, 2022).

Experiment [1] addresses T1, Sortase A (Staphylococcus aureus, UniProt Q9S446). The experiment is described as follows: Inhibition of recombinant Staphylococcus aureus sortase A deltaN24 transpeptidation expressed in Escherichia coli BL21 (DE3) cells using Abz-LPATG-Dnp as substrate preincubated for 20 mins followed by substrate addition and measured every 1 min for 15 mins by FRET assay. The essentials:
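His-tagged enzyme purified by Ni-NTA and gel filtration. 1 µM SrtA preincubated with compound (0.05–50 µM) for 20 min at room temperature in 50 mM Tris-HCl pH 7.5, 150 mM NaCl, 5 mM CaCl2. Reaction started with 10 µM Abz-LPATG-Dnp, read at ex 309/em 420 nm. IC50 from a sigmoidal dose–response fit; triplicates, two experiments.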

Experiment [2] in a line: Inhibition of recombinant Streptococcus pyogenes sortase A deltaN81 transpeptidation expressed in Escherichia coli BL21 (DE3) cells using IsdA64 to 323 as substrate preincubated for 20 mins followed by substrate addition and measured after 1.5 hrs by SDS-PAGE-based assay. The method in brief: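 SrtA (200 µg mL-1) preincubated with inhibitor (1–50 µM) for 20 min at room temperature in Tris pH 7.5, NaCl, CaCl2 buffer. IsdA64-323 (300 µg mL-1 final) and 3 mM (Gly)3 added, incubated at 37 °C for 1.5 h, then run on 12% SDS-PAGE. IC50 from band quantification of precursor and mature product. Two independent experiments.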

Experiment [3] addresses T1, Sortase A. The experiment is described as follows: Irreversible inhibition of recombinant Staphylococcus aureus sortase A deltaN24 expressed in Escherichia coli BL21(DE3) cells using Abz-LPATG-Dnp as substrate preincubated for 40 mins followed by substrate addition and measured every 1 min for 15 mins by FRET-based assay. The method in brief:
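SaSrtAΔN24 preincubated with compound for 10, 20, 40 or 60 min before FRET IC50 determination with Abz-LPATG-Dnp in Tris pH 7.5, NaCl, CaCl2 buffer.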

A short description of experiment [4]: Irreversible inhibition of recombinant Streptococcus pyogenes sortase A deltaN81 expressed in Escherichia coli BL21(DE3) cells using Abz-LPATG-Dnp as substrate preincubated for 10 mins followed by substrate addition and measured every 1 min for 15 mins by FRET-based assay.
The nature of experiment [5]: Irreversible inhibition of recombinant Streptococcus pyogenes sortase A deltaN81 expressed in Escherichia coli BL21(DE3) cells using Abz-LPATG-Dnp as substrate preincubated for 60 mins followed by substrate addition and measured every 1 min for 15 mins by FRET-based assay.
Experiment [6] concerns Sortase A (Staphylococcus aureus), Q9S446 [UNDEFINED MUTATION]. In words: Irreversible inhibition of recombinant Staphylococcus aureus sortase A deltaN24 expressed in Escherichia coli BL21(DE3) cells using Abz-LPATG-Dnp as substrate assessed as maximum inactivation rate constant preincubated for 60 mins followed by substrate addition and measured every 1 min for 15 mins by fluorescence intensity based assay. To be noted: time 75.0 min. The essentials: (§1)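 Variable inhibitor concentrations incubated with SaSrtAΔN24 or SpSrtAΔN81 for different times, followed by FRET enzyme kinetics with Abz-LPATG-Dnp. kobs fitted as kinact × [I]/(KI + [I]) to give kinact and KI.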

Experiment [7] in a line: Irreversible inhibition of recombinant Streptococcus pyogenes sortase A deltaN81 expressed in Escherichia coli BL21(DE3) cells using Abz-LPATG-Dnp as substrate assessed as inactivation constant preincubated for 60 mins followed by substrate addition and measured every 1 min for 15 mins by fluorescence intensity based assay. The essentials: as §1
Experiment [8] concerns Streptococcus pyogenes. In words: Irreversible inhibition of recombinant Streptococcus pyogenes sortase A deltaN81 expressed in Escherichia coli BL21(DE3) cells using Abz-LPATG-Dnp as substrate assessed as maximum inactivation rate constant preincubated for 60 mins followed by substrate addition and measured every 1 min for 15 mins by fluorescence intensity based assay. As to conditions: time 75.0 min. The method in brief: as §1

The target in experiment [9] is Cathepsin B (Homo sapiens, UniProt P07858). The experiment is described as follows: Inhibition of cathepsin B (unknown origin) using Cbz-Phe-Arg-AMC as substrate at 20 uM preincubated for 5 mins followed by substrate addition and measured after 10 mins by fluorometric assay. To be noted: time 15.0 min. The method in brief: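 Cbz-Phe-Arg-AMC added (40 µM for B, 80 µM for L) and fluorescence read at ex 380/em 460 nm over 10 min. E64 at 6.25 nM as control. Triplicates, two experiments.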

The subject of experiment [10] is Staphylococcus aureus. The experiment is described as follows: Anti-virulence activity against Staphylococcus aureus Newman assessed as decrease in SpA display on cell envelope at 25 to 200 uM by Western blot analysis. As to conditions: dose 25-200 µM. Format: functional, organism-based. The essentials:
(§2)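 S. aureus overnight culture diluted 1:1000 in TSB and grown with inhibitor until A600 3.0. Washed cells treated with 10 µg mL-1 lysostaphin in PBS for 15 min at 37 °C. Supernatant (cell-wall anchored proteins) run on SDS-PAGE and immunoblotted for SpA, with ClpP as loading control. Three independent experiments.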
(In western blotting, separated proteins are transferred to a membrane and probed.)

The subject of experiment [11] is Staphylococcus aureus. The experiment is described as follows: Anti-virulence activity against Staphylococcus aureus USA300 assessed as decrease in SpA display on cell envelope by Western blot analysis. As to conditions: dose 25-200 µM, DDE = dose-dependent effect. Format: functional, organism-based. The method in brief:
as §2

The subject of experiment [12] is Staphylococcus aureus. The experiment is described as follows: Antibiofilm activity against methicillin-resistant Staphylococcus aureus USA300 assessed as reduction in biofilm biomass at 25 to 200 uM incubated for 18 hrs by crystal violet staining based microplate reader analysis. Format: functional, organism-based. To be noted: dose 25-200 µM. The essentials:
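S. aureus overnight culture diluted 1:1000 in TSB with inhibitor, grown static at 37 °C for 18 h. Wells rinsed with PBS, fixed with methanol 10 min, stained with 0.1% crystal violet 15 min. Stain dissolved in 33% acetic acid and A600 read. Three independent experiments, mean ± SEM.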

Experiment [13] has as its system Staphylococcus aureus. In words: Antibacterial activity against Staphylococcus aureus USA300 assessed as inhibition of bacterial growth incubated for 16 to 18 hrs. In kind it is functional. To be noted: time 16-18 hrs. The method in brief: (§3)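 Broth microdilution: S. aureus in TSB, E. coli in LB. Overnight cultures diluted 1:1000, grown at 37 °C to A600 0.6, then diluted 1:400 into two-fold compound dilutions. Incubated 16–18 h at 37 °C without shaking. MIC taken as the lowest concentration with no visible growth. Two independent experiments.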

In experiment [14] the test system is Escherichia coli. The experiment is described as follows: Antibacterial activity against Escherichia coli AB1157 assessed as inhibition of bacterial growth incubated for 16 to 18 hrs. Format: functional. To be noted: time 16-18 hrs. The essentials: as §3
For experiment [15], the system named is Staphylococcus aureus. In words: Anti-infectivity against Staphylococcus aureus Newman infected in Galleria mellonella larvae assessed as survival rate at 25 mg/kg and measured after 120 hrs. In kind it is functional. The essentials:
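G. mellonella larvae (2-2.5 cm, creamy), starved 24 h at room temperature. S. aureus grown in TSB to A600 1.0, washed and resuspended in PBS, premixed with compound in vehicle (5% DMSO, 20% PEG300, 75% PBS with 6.6% solutol HS-15). Injected into last proleg at about 1 × 10^6 CFU/larva (Newman) or 1 × 10^7 CFU/larva (USA300). Groups of 15 kept at 37 °C, survival recorded 120 h, Mantel–Cox test.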

The source made the active and inactive calls. The calls are words filed in the database; no cut-off is given here.

Usually IC50 stands for the point on the concentration scale where inhibition reaches its midpoint. For orientation: MIC means the lowest concentration found to suppress growth. Regarding `COc1ccc(/C=C/C=C2C(=O)NC(=O)NC2=O)cc1`, the IC50 is 370 nM in experiment [1]; 5880 nM in [2]; 400 nM in experiment [3]; 3700 nM in experiment [4]; 700 nM in experiment [5]. In addition, the Kinact in experiment [6] is 0.185 min⁻¹; in experiment [8] it was 0.044 min⁻¹. The Ki in experiment [7] is 686 nM. The inhibition result in experiment [9] was “Active”. The result in experiment [10] and in experiment [12] was Active. For the same compound, the Activity entry in experiment [11] is “Dde”; in experiment [15], 46.7%. Further, the MIC in experiment [13] and in [14] was > 512 µg/mL in each case.
